Source: article PMC5724766 (Bioorganic & medicinal chemistry, 2016)
Each block holds one compound with its values, some of them ahead of it.

Columns and labels:
proteasome = details: cited from earlier work; for IC50: read-out: IC50, proteasome inhibition
[1] = molecular target: purified human 20S proteasome, tryptic (β2)-like activity (Homo sapiens, UniProt Q99436); assay: 20S proteasome trypsin-like; assay type: biochemical
How it was run: (§1)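 Purified human 20S proteasome (1 nM) in 50 mM Tris-HCl pH 7.5 with 0.03% SDS and 50 μM fluorogenic substrate at 37 °C: Z-LLE-AMC for caspase-like activity, Z-ARR-AMC for trypsin-like activity. Released aminomethylcoumarin read at ex 380/em 460 nm every minute for 30 min. Maximum fluorescence increase per minute gives the specific activity of each sample.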

[2] = molecular target: purified human 20S proteasome, caspase (β1)-like activity (Homo sapiens, UniProt P28072); assay: 20S proteasome caspase-like; assay type: biochemical
How it was run: as §1

SMILES: Nc1ccc(O)c2ncccc12 [5-AHQ, 5-amino-8-hydroxyquinoline]
IC50 (proteasome): 600 to 5000 nM

inhibition of tryptic-like activity (in words) ([1]; purified human 20S proteasome, Suppl. Fig. S6): not the tryptic-like activity
IC50 [2]: 10.9 µM
SMILES: Cc1nc2ccc(N3CCCCC3)cc2cc1C1=CCCCC1 [Compound 25, 3-Cyclohexenyl-2-methyl-6-piperidinylquinoline]

IC50 [1]: > 25 µM
SMILES: Cc1cc(C)c2cc(C3=CCCCC3)c(C)nc2c1 [Compound 7, 3-Cyclohexenyl-2,5,7-trimethylquinoline]

SMILES: CCN(CC)CCCC(C)Nc1ccnc2cc(Cl)ccc12 (stereo not drawn) [chloroquine]
proteasome inhibitory activity (in words) (proteasome): millimolar activity

SMILES: O=C1C(Cl)=C(Nc2ccc(S(=O)(=O)Nc3ccccn3)cc2)C(=O)c2ccccc21 [PI-083]
IC50 (proteasome): ~1000 nM
